Test results as given in PubChem BioAssay AID463073 (The Scripps Research Institute Molecular Screening Center, 2010).
The whole screen tested about 2,000 compounds, of which about 10 (0.5%) were called active.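 Rule for the calls: active = inhibition above 30%; inactive = the rest.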 Many of the other results were omitted from the sample, so actives are more common in it than they were. Residues, ends and D or L forms follow the SMILES beside them.

Molecular target: Protein-arginine deiminase type-4 (Homo sapiens) (UniProt Q9UM07)
Assay: human PAD4 inhibitors, primary screen, biochemical, fluorescence polarization (AID 463073);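 note: 0% = PAD4 with DMSO and 100% = wells lacking PAD4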
Settings: recombinant PAD4, RFA probe fluorescence polarization; at 5 µM; hits give high values
Procedure, shortened: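 System: recombinant PAD4. Amount: PAD4 at 2 µM in dispensed buffer, before additions. Doses: single 5 µM final compound concentration. Timing: 30 min 25 °C preincubation, 5 h 37 °C labeling. Benchmarks: wells lacking PAD4 as full-inhibition control. Repeats: single well per compound. Measured by: FP, ex 525 nm, em 598 nm.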

Protein-arginine deiminase type-4 (Homo sapiens), sequence (Q9UM07 whole entry, looked up): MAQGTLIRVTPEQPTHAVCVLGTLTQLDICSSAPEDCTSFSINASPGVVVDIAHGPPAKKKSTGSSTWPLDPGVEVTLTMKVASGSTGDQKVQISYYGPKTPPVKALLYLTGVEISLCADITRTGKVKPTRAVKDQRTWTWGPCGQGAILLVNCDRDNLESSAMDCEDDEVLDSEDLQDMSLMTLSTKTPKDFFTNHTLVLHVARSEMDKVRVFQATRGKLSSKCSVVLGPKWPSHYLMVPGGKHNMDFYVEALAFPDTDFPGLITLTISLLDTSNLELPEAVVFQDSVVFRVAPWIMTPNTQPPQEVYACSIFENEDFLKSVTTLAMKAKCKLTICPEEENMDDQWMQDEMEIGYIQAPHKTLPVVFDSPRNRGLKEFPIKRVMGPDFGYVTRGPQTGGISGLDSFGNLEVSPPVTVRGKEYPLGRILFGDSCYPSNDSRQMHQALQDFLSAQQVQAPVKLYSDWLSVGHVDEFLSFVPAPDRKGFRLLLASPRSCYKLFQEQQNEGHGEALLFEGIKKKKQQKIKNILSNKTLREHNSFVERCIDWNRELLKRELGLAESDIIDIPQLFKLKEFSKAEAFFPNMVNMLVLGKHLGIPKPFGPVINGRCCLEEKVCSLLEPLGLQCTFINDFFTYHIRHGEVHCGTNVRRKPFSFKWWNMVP

inhibition, inactive:
COc1ccc(C2C3C(C)=NN=C3CC(C)(O)C2C(C)=O)cc1 (stereo unspecified) -7.27%, CCOC(=O)C1C(=O)OC(C)(C)C1C(C)C(=O)c1ccc(C)cc1 (stereo unspecified) -0.2%, COc1ccc(C(CC(=O)N2CCOCC2)C(C)C)cc1 (stereo unspecified) 4.61%, COc1ccc(C2=C(CN(C)C)C(c3ccccc3)c3ccccc3O2)cc1 (stereo unspecified) -1.24%, O=C1CC[C@@H](CN(Cc2ccccc2)Cc2cn[nH]c2-c2cc3ccccc3o2)N1 -4.5%, CC(=O)NC1C(OCCOc2ccc(Cl)cc2Cl)OC(COC(C)=O)C(OC(C)=O)C1OC(C)=O (stereo unspecified) 2.94%, Cc1ccccc1-c1nn(-c2ccc(F)cc2F)cc1CNCCN(C)C -4.06%, CC(=O)[C@@]1(O)CC[C@H]2[C@@H]3C[C@H](C)C4=CC(=O)C=C[C@]4(C)[C@@]3(F)[C@@H](O)C[C@@]21C -5.68%, Cc1ccc(C(=O)NCCNC(=O)c2ccccc2)cc1 -2.16%, O=C(CCc1ccccc1)Nc1ccccc1C(F)(F)F -2.28%, CCN1CCn2c3c(c4cc(Cl)ccc42)CCCC31 (stereo unspecified) 0.84%, Cc1cccc(Oc2coc3cc(OC(=O)c4cncc(Br)c4)ccc3c2=O)c1 26.8%, CNS(=O)(=O)c1ccc(C)cc1 -0.67%, CC(C)CC(=O)Nc1ccc2oc(-c3ccncc3)nc2c1 1.75%, O=C(c1ccc(-c2ccccc2)c(F)c1)C1CCCN(C(=O)c2cncs2)C1 (stereo unspecified) 3.12%, CCOC(=O)n1c(=O)oc2ccccc21 -6.44%, Cn1cc(CN2CCC(C(=O)N3CCCCC3)CC2)c(-c2ccccc2F)n1 4.74%, CC(C)CN1CCN(Cc2ccc3ncccc3c2)CC1CCO (stereo unspecified) 5.67%, COc1ccc2c(C=O)cn(C)c2c1 -2.41%, COc1ccc(C2NC(C(=O)O)Cc3c2[nH]c2ccccc32)cc1CN1CCN(c2ccc(F)cc2)CC1 (stereo unspecified) 6.02%, C/C=C(/C(=C/C)c1ccc(O)cc1)c1ccc(O)cc1 0.21%, COC(=O)[C@@H](N)CS 2.39%, CCc1cc2c(C)cc(=O)oc2cc1OC(=O)C1CCCN1C(=O)OC(C)(C)C (stereo unspecified) 1.27%, CC1(C)CC(C(CC(=O)N2CCCC2)Cc2ccccc2)CCO1 (stereo unspecified) -1.3%, O=C(NCCc1nc2ccccc2[nH]1)c1cccc(Br)c1 2.09%, CC1(C)Cc2nc3oc4c(NCc5ccccc5)ncnc4c3cc2CO1 1.79%, CC(=O)CCc1c(C)c2cccc(C)c2[nH]c1=O 2.48%, COc1ccc(C(=O)NC(=O)NC2(C(Cl)(Cl)Cl)OCCO2)cc1 3.68%, CC(=O)[C@@]1(O)CC[C@H]2[C@@H]3CCC4=CC(=O)CC[C@]4(C)[C@H]3[C@@H](O)C[C@@]21C -0.33%, Cc1cc(OC(=O)CNC(=O)OC(C)(C)C)c2c(C)cc(=O)oc2c1 22.1%, CN1C(=O)C(O)(CC(=O)c2ccccc2O)c2cc(Br)ccc21 (stereo unspecified) -1.81%, CCCCNC(=O)NS(=O)(=O)c1ccc(C)cc1 5.34%, CC(=O)N1CC23C=CC(CC2CC12CCCCCC2)O3 (stereo unspecified) 0.84%, NS(=O)(=O)c1cc2c(cc1Cl)NC(CSCc1ccccc1)=NS2(=O)=O 0.58%, O=C1C2CC=C(Cl)CC2C(=O)N1CCc1c[nH]c2ccccc12 (stereo unspecified) -0.53%, COc1ccc(OC)c(S(=O)(=O)N2CCCc3ccccc32)c1 1.48%, COc1ccc(CC(=O)NCC2(c3ccc(OC)c(OC)c3)CCOCC2)cc1 2.08%, COc1ccc(-c2csc(-c3cccnc3)n2)cc1C -0.79%, CCOC(=O)c1ccc2[nH]c(C)c(CCC(C)=O)c(=O)c2c1 -4.46%, CCOC(=O)C(NC(C)=O)C(O)c1ccc([N+](=O)[O-])cc1 (stereo unspecified) 3%, COc1ccc(OC)c(C(=O)c2coc3ccc(O)cc23)c1 -2.55%, CN1CCCN=C1COC(=O)C(O)(c1ccccc1)C1CCCCC1 (stereo unspecified) -4.01%, COC(=O)CN1CC(=O)N(c2ccccc2)C1=S -0.98%, CC(C)NC(=O)c1ccc(C(C)C)cc1 -2.74%, COc1ccc2c(c1)C(=O)CC(c1ccccc1F)O2 (stereo unspecified) -3.92%, O=C(O)CCn1c(=S)n(CCC(=O)O)c2ccccc21 3.98%, CN(C)C(=O)C12CCC(C)(c3nc4ccccc4nc31)C2(C)C (stereo unspecified) 3.6%, COC(=O)C1[C@H]2C(=O)N(Cc3cccs3)C[C@]23C=C[C@H]1O3 (stereo partly specified) 2.54%, COc1cc(C2Nc3ccccc3NC3=C2C(=O)CC(c2ccc(OC)c(OC)c2)C3)ccc1O (stereo unspecified) -5.4%, CCOC(=O)C(Cc1cc(C(C)=O)ccc1OC(C)C)C(=O)OCC 2.78%, CSCCC(NC(=O)/C(=C/c1ccc2c(c1)OCO2)NC(=O)c1cccc([N+](=O)[O-])c1)C(=O)O (stereo unspecified) -0.41%, CC(C)C(=O)Nc1c(O)c2ccccc2[nH]c1=O -3.74%, Cc1nc2cc3ccccc3cc2c(=O)[nH]1 -2.65%, CCc1ccc2oc(=O)cc(CN3CCC(C)CC3)c2c1 -1.47%, CSCCC(NC(=O)OC(C)(C)C)C(=O)Oc1ccc2c(=O)c(-c3ccc4c(c3)OCCO4)coc2c1 (stereo unspecified) 14.1%, CC(C)(C)C(=O)Nc1cccc(OC(F)(F)C(F)Cl)c1 (stereo unspecified) 3.96%, COc1cc(CNCCc2ccccc2F)ccc1OCC(=O)N1CCCCC1 -1.57%, Cn1c(=O)[nH]c2nnc(-c3ccc(Cl)c(Cl)c3)nc2c1=O 4.18%, O=C1c2cccc3cccc(c23)C(=O)N1c1ccccn1 -4.66%, CCn1c(O)c(/C=C2\C=Nc3ccccc32)sc1=O 6.23%, CC1(C)C(=O)OC(C(=O)c2ccc(Cl)cc2)C(C)(C)C1=O (stereo unspecified) -1.03%, Clc1ccc2c(c1)[C@H]1OCC[C@H]1[C@@H](c1ccco1)N2 1.39%, CC(C)OC(=O)c1ccc(NC(=O)c2cncc(Br)c2)cc1 3.13%, O=C(CSCc1ccccc1)NCCCN1CCOCC1 -0.81%, COC(=O)C1=C(C)N(C)C(=S)NC1c1ccc(Cl)cc1 (stereo unspecified) 0.42%, O=C(O)c1cnccn1 1.59%, CC12CCC(C(=O)NNc3ccccc3)(C(=O)C1=O)C2(C)C (stereo unspecified) -2.07%, Cc1ccc2c(c1)C1OCCC1C1N2C(=O)C2C(C(=O)O)C3C=CC21O3 (stereo unspecified) 6.06%, CC(=O)NC(CC(C)C)C(=O)NC(Cc1ccccc1)C(N)=O (stereo not drawn) (Ac-Leu-Phe-NH2; configuration not given here) 1.27%, CC(=O)c1cc2c(cc1NC(=O)c1ccco1)OCCO2 -1.18%, Cn1c(=O)c2c(nc(SCCN3CCCCC3)n2C)n(C)c1=O 4.29%, COc1cc(OC)c2c(C)c(Cl)c(=O)oc2c1 5.74%, CC(OC(=O)c1cc(=O)[nH]c2ccccc12)C(=O)c1ccccc1 (stereo unspecified) -0.79%, O=C(O)CCSCCC(=O)O -2.7%, COc1ccc(O)c(C(=O)/C=C/c2cc3ccccc3o2)c1 0.93%, N#CCC(N)=C(C#N)C#N 0.67%, COC(=O)c1[nH]c2ccc(C)cc2c1NC(=O)CN1CCc2cc(OC)c(OC)cc2C1 0.78%, Cc1cc(C)c(NC(=O)NC(=O)C(Cl)(Cl)Cl)c(C)c1 -2.27%, CC(C)C[C@H](NC(=O)[C@@H]1Cc2ccccc2CN1C(=O)OC(C)(C)C)C(=O)NCC1CCC(C(=O)O)CC1 (stereo partly specified) 0.39%, CCOc1ccc(N2C(=O)CNC2=S)cc1 0.84%, COc1ccc(N2C(=O)C3C(C2=O)C(C(=O)c2ccccc2)N2CCCC32)cc1 (stereo unspecified) 2.54%, O=C1OC(c2ccccc2)=C/C1=C/c1cccs1 -2.45%, CCOc1ccc2nc(N/C(N)=N/S(C)(=O)=O)nc(C)c2c1 -1.87%, CCOc1cc2c3c(c1)C(C)=CC(C)(C)N3C(=O)C2=O -0.07%, NC(=O)[C@@H]1[C@@H]2C(=O)N(c3ccc(F)cc3)C(=O)[C@@H]2[C@H]2C=Cc3ccccc3N21 -1.24%, CC12CCC(C(=O)Nc3ccccc3Br)(C/C1=N\O)C2(C)C (stereo unspecified) 2.8%, CCCCC/C=C\C[C@H](O)/C=C/c1cccc(C[C@H](O)CCCCO)n1 4.29%, Cc1nc(C2CC(=O)OC23CCCCC3)cs1 (stereo unspecified) -0.47%

inhibition, active:
COC1=C(N)C(=O)c2nc(-c3nc(C(=O)O)c(C)c(-c4ccc(OC)c(OC)c4O)c3N)ccc2C1=O 92.5%, Cc1ccc(S(=O)(=O)N[C@@H](Cc2ccccc2)C(=O)CCl)cc1 39.7%, COC(=O)c1[nH]c(=O)c2ccccc2c1O 66.5%, CCOC(=O)c1c(C)oc2c1C(=O)c1ccccc1C2=O 61.9%, O=C1NCC2=C1C(c1ccccc1)Nc1ccccc1N2 (stereo unspecified) 58.3%, COc1ccc(N2C(=O)[C@@H]3[C@H](C2=O)[C@H]2c4ccccc4C=CN2[C@@H]3C(C)=O)cc1 37.2%, Cn1nc(-c2ccccn2)nc2c(=O)n(C)c(=O)nc1-2 98.2%, Cn1nc(-c2ccc(Cl)cc2)nc2c(=O)n(C)c(=O)nc1-2 90.7%
